From ChEMBL document CHEMBL1667827, “Pyridylmethylthio derivatives as VEGF inhibitors: part 2” (Bioorg Med Chem Lett, 2011)

Legend:
CYP3A4 = CYP3A4 (Homo sapiens, UniProt P08684); experiment: Inhibition of CYP3A4 at 10 uM using testosterone as substrate; type: ADME; settings: probe testosterone
Method in brief: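 CYP3A4 inhibition measured as percent inhibition at 10 μM test compound, testosterone as substrate.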

HUVEC = experiment: Antiangiogenic activity in HUVEC assessed as inhibition of VEGF-induced proliferation after 3 days by WST-8 assay; type: functional, cell-based; settings: Homo sapiens, 72 h
Method in brief: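 HUVEC seeded and incubated 1 day, then VEGF plus test compound added; cell number counted after 3 further days of incubation. Growth rate calculated relative to control; IC50 is concentration giving half inhibition of VEGF-induced proliferation, in nM.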

B16 = experiment: Antitumor activity against mouse B16 cells xenografted in C57BL/6N mouse assessed as tumor growth at 100 mg/kg, po qd for 10 days relative to control; type: functional; settings: B16, 240 h
Method in brief: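 B16 cell suspension injected subcutaneously under anesthesia into female C57BL/6 mice, six weeks old. Compound suspension given orally once daily; ten days after cell injection, tumors excised and weighed, anti-cancer effect calculated relative to control.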

Rattus norvegicus [1] = experiment: Antiangiogenic activity in Brown Norway rat assessed as inhibition of laser-induced neovascularization incidence rate at 3 mg/kg, po qd for 7 days relative to control; type: functional; settings: 168 h
Method in brief: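 Male Brown Norway rats, eight weeks old, under anesthesia and mydriasis; krypton laser photocoagulation of Bruch's membrane. Compound suspension given orally once daily. Seven days after photocoagulation, fluorescein injected via tail vein, fundus photographed, fluorescence leaks counted; neovascularization incidence rate compared with control.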

Rattus norvegicus [2] = experiment: Antiinflammatory activity in Lewis rat adjuvant arthritis model assessed as inhibition of paw edema at 10 mg/kg, po qd for 20 days relative to control; type: functional; settings: 480 h
Rattus norvegicus [3] = species on record: Rattus norvegicus; experiment: animal or person; settings: Brown Norway, po, 168 h, read-out: INH

CYP3A4, sequence (P08684 whole entry): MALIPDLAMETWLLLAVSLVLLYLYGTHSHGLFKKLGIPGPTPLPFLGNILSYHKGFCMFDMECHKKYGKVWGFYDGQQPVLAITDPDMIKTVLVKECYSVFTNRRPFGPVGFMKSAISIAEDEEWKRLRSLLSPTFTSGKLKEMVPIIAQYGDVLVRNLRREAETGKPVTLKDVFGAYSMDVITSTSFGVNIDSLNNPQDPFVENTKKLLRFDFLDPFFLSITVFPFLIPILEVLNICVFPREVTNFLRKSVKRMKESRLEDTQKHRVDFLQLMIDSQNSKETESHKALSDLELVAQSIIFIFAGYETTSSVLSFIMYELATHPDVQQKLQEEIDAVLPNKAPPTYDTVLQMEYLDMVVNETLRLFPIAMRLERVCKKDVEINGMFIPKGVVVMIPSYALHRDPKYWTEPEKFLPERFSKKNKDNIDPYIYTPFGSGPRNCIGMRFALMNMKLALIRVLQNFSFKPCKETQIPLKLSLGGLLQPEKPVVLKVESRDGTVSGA

SMILES	inhibition at 10 µM (CYP3A4) [%]	IC50 (HUVEC) [nM]	other results
Cc1cc(C)cc(NC(=O)c2cccnc2SCc2ccnc(NC(=O)CN(C)C)c2)c1		22	
Cc1cc(C)cc(NC(=O)c2cccnc2SCc2cc[n+](C)cc2)c1		> 2000	
Cc1cc(C)cc(NC(=O)c2cccnc2SCc2ccnc(C)c2)c1		68	
CNc1cc(CSc2ncccc2C(=O)Nc2cc(C)cc(C)c2)ccn1		21	
CC(=O)N(C)c1cc(CSc2ncccc2C(=O)Nc2cc(C)cc(C)c2)ccn1		65	
Cc1cc(C)cc(NC(=O)c2cccnc2SCc2ccnc(N3CCOCC3)c2)c1		84	
COc1cc(CSc2ncccc2C(=O)Nc2cc(C)cc(C)c2)ccn1		100	
CNC(=O)c1cc(CSc2ncccc2C(=O)Nc2cc(C)cc(C)c2)ccn1		18	
CCC(=O)Nc1cc(CSc2ncccc2C(=O)Nc2cc(C)cc(C)c2)ccn1		1.8	
COC(=O)Nc1cc(CSc2ncccc2C(=O)Nc2cc(C)cc(C)c2)ccn1		15	
Cc1cc(C)cc(NC(=O)c2cccnc2SCc2ccnc(NC(=O)CO)c2)c1		6.6	
CNC(=O)Nc1cc(CSc2ncccc2C(=O)Nc2ccc(OC(F)(F)F)cc2)ccn1		20	
NCC(=O)Nc1cc(CSc2ncccc2C(=O)Nc2ccc(OC(F)(F)F)cc2)ccn1		49	
C[C@H]1C[C@H]2[C@@H]3CCC4=CC(=O)C=C[C@]4(C)[C@@]3(F)[C@@H](O)C[C@]2(C)[C@@]1(O)C(=O)COP(=O)(O)O [BETAMETHASONE PHOSPHORIC ACID]			inhibition in vivo at 1 mg/kg (Rattus norvegicus [3]): 96%
Clc1ccc(Nc2nnc(Cc3ccncc3)c3ccccc23)cc1 [VATALANIB]			inhibition in vivo at 10 mg/kg (Rattus norvegicus [2]): 23%

Second part, led by results:

inhibition at 10 µM (CYP3A4) [%]	SMILES	IC50 (HUVEC) [nM]	other results
96	Cc1cc(C)cc(NC(=O)c2cccnc2SCc2ccncc2)c1		
16	Cc1cc(C)cc(NC(=O)c2cccnc2SCc2cc[n+]([O-])cc2)c1	24	inhibition in vivo at 100 mg/kg (B16): 76%
40	Cc1cc(C)cc(NC(=O)c2cccnc2SCc2ccnc(F)c2)c1	13	
60	Cc1cc(C)cc(NC(=O)c2cccnc2SCc2ccnc(Cl)c2)c1	12	
48	Cc1cc(C)cc(NC(=O)c2cccnc2SCc2ccnc(C#N)c2)c1	3.5	
21	Cc1cc(C)cc(NC(=O)c2cccnc2SCc2ccnc(N)c2)c1	5.8	
20	CC(=O)Nc1cc(CSc2ncccc2C(=O)Nc2cc(C)cc(C)c2)ccn1	< 0.91	
69	CSc1cc(CSc2ncccc2C(=O)Nc2cc(C)cc(C)c2)ccn1	100	
24	CNC(=O)Nc1cc(CSc2ncccc2C(=O)Nc2cc(C)cc(C)c2)ccn1	8.8	inhibition in vivo at 100 mg/kg (B16): 43%
10	Cc1cc(C)cc(NC(=O)c2cccnc2SCc2ccnc(NC(=O)CN)c2)c1	48	
14	Cc1cc(C)cc(NC(=O)c2cccnc2SCc2ccnc(NC(=O)CNCCN(C)C)c2)c1	5.9	inhibition in vivo at 3 mg/kg (Rattus norvegicus [1]): 55%; inhibition in vivo at 100 mg/kg (B16): 83%; inhibition in vivo at 10 mg/kg (Rattus norvegicus [2]): 70%
23	Cc1cc(C)cc(NC(=O)c2cccnc2SCc2ccnc(NC(=O)CNCCCO)c2)c1	18	inhibition in vivo at 100 mg/kg (B16): 77%
38	CC(=O)Nc1cc(CSc2ncccc2C(=O)Nc2ccc(OC(F)(F)F)cc2)ccn1	3.9	
17	O=C(CO)Nc1cc(CSc2ncccc2C(=O)Nc2ccc(OC(F)(F)F)cc2)ccn1	7.4	inhibition in vivo at 100 mg/kg (B16): 85%
19	CN(C)CC(=O)Nc1cc(CSc2ncccc2C(=O)Nc2ccc(OC(F)(F)F)cc2)ccn1	35	
29	CN(C)CCNCC(=O)Nc1cc(CSc2ncccc2C(=O)Nc2ccc(OC(F)(F)F)cc2)ccn1	18	inhibition in vivo at 100 mg/kg (B16): 79%
33	O=C(CNCCCO)Nc1cc(CSc2ncccc2C(=O)Nc2ccc(OC(F)(F)F)cc2)ccn1	26	inhibition in vivo at 100 mg/kg (B16): 79%
